Common to all, as to experiment: competitive ABPP of PAFAH2 versus anti-target hydrolases – cell lysate, fluorescence, gel-based ABPP, BW5147 T-cell proteome, powder samples, late-stage follow-up (AID 504513);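 note: 0% = DMSO-only band intensity and 100% = blank gel background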
One experiment has as its system LYPLA1. Conditions: BW5147 mouse T-cell proteome, FP-Rh gel ABPP, stronger effect = higher value. The gist of the method: (§1)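 assay system = mouse BW5147 T-cell soluble lysate | amount = 1 mg/mL soluble protein | schedule = compound pretreatment 30 min, then 30 min probe labelling at 25 °C | measured by = in-gel fluorescence of probe-labelled bands, integrated optical density | evaluation = percent band labelling lost versus DMSO control | control set = DMSO-only sample as high, blank gel area as low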

In another experiment the test system is ESD. The following applies: BW5147 mouse T-cell proteome, FP-Rh gel ABPP, stronger effect = higher value. The procedure, abridged: as §1
A further experiment deals with ABHD11. Conditions: BW5147 mouse T-cell proteome, FP-Rh gel ABPP, stronger effect = higher value. The gist of the method:
as §1

The next experiment deals with APEH. The following applies: BW5147 mouse T-cell proteome, FP-Rh gel ABPP, stronger effect = higher value. The procedure, abridged:
as §1

The target of experiment [1] is Platelet-activating factor acetylhydrolase 2, cytoplasmic (Mus musculus) (UniProt Q8VDG7). The following applies: FP-Rh gel ABPP, stronger effect = higher value. The procedure, abridged: as §1

Active and inactive are the calls of the source.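 Rule for the calls: active = PAFAH2 inhibition at least 50% at 0.2 µM with under 50% on each related off-target enzyme; inactive = the rest, including PAFAH2 hits that also hit off-targets.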

Chain of Platelet-activating factor acetylhydrolase 2, cytoplasmic (Mus musculus) (Q8VDG7 whole entry, looked up): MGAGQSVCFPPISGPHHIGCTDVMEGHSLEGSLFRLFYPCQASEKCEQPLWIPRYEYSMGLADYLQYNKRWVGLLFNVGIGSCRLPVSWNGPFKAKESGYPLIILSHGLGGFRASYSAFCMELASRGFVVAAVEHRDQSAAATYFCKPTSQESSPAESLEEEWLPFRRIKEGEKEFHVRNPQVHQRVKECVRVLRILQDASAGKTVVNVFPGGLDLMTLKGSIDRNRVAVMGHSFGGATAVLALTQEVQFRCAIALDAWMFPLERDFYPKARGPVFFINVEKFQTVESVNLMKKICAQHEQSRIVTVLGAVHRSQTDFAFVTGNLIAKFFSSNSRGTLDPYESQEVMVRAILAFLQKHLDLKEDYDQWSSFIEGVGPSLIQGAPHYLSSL

`CN(C(=O)n1ccnn1)c1ccccc1`: the inhibition is 0% (inactive) in the experiment on LYPLA1 (at 1 µM); 0% with LYPLA1 (inhibition, at 0.02 µM); 0% in the experiment with LYPLA1 (inhibition, at 0.2 µM); 0% (inactive) with ESD (at 1 µM); 0% in the experiment on ESD (inhibition, at 0.02 µM); 0% in the experiment on ESD (inhibition, at 0.2 µM). Also, the inhibition is 100% (inactive) in the experiment on ABHD11 (at 1 µM); 0% in the experiment on ABHD11 (inhibition, at 0.02 µM); 0% in the experiment on ABHD11 (inhibition, at 0.2 µM); 0% (inactive) in the experiment with APEH (at 1 µM); 0% with APEH (inhibition, at 0.02 µM); 0% with APEH (inhibition, at 0.2 µM). For the same compound, the inhibition is 0% (inactive) in experiment [1] (PAFAH2, at 1 µM); 0% in experiment [1] (PAFAH2, inhibition, at 0.02 µM); 0% in experiment [1] (PAFAH2, inhibition, at 0.2 µM).

For the compound `O=C(N1CCCC1)n1ncc(-c2ccc(OC(F)(F)F)cc2)n1`, the inhibition is 0% (inactive) in the experiment on LYPLA1 (at 1 µM); 0% in the experiment on LYPLA1 (inhibition, at 0.02 µM); 0% in the experiment on LYPLA1 (inhibition, at 0.2 µM); 0% (inactive) in the experiment on ESD (at 1 µM); 0% in the experiment with ESD (inhibition, at 0.02 µM); 0% in the experiment on ESD (inhibition, at 0.2 µM). Moreover, the inhibition is 50% in the experiment on ABHD11 (at 1 µM); 0% with ABHD11 (inhibition, at 0.02 µM); 50% with ABHD11 (inhibition, at 0.2 µM); 100% with APEH (at 1 µM); 0% in the experiment with APEH (inhibition, at 0.02 µM); 100% with APEH (inhibition, at 0.2 µM). Moreover, the inhibition is 100% in experiment [1] (PAFAH2, at 1 µM); 25% in experiment [1] (PAFAH2, inhibition, at 0.02 µM); 100% in experiment [1] (PAFAH2, inhibition, at 0.2 µM).

Consider `O=C(N1CCCC1)n1ncc(-c2ccccc2)n1`, for which the inhibition with LYPLA1 (at 1 µM) was 0% (inactive); in the experiment with LYPLA1 (inhibition, at 0.02 µM) it was 0%; in the experiment with LYPLA1 (inhibition, at 0.2 µM), 0%; in the experiment with ESD (at 1 µM), 0% (inactive); in the experiment with ESD (inhibition, at 0.02 µM), 0%; in the experiment on ESD (inhibition, at 0.2 µM) it was 0%. Further, the inhibition was 100% in the experiment with ABHD11 (at 1 µM); 0% with ABHD11 (inhibition, at 0.02 µM); 100% in the experiment on ABHD11 (inhibition, at 0.2 µM); 100% with APEH (at 1 µM); 0% in the experiment on APEH (inhibition, at 0.02 µM); 100% in the experiment with APEH (inhibition, at 0.2 µM). In addition, the inhibition in experiment [1] (PAFAH2, at 1 µM) is 100%; in experiment [1] (PAFAH2, inhibition, at 0.02 µM) it was 75%; in experiment [1] (PAFAH2, inhibition, at 0.2 µM), 100%.

As for `O=C(N1CCOCC1)n1ncc(-c2ccc(OC(F)(F)F)cc2)n1`, the inhibition in the experiment on LYPLA1 (at 1 µM) is 0% (inactive); with LYPLA1 (inhibition, at 0.02 µM), 0%; in the experiment on LYPLA1 (inhibition, at 0.2 µM), 0%; with ESD (at 1 µM), 0% (inactive); in the experiment with ESD (inhibition, at 0.02 µM) it was 0%; in the experiment with ESD (inhibition, at 0.2 µM), 0%. In addition, the inhibition in the experiment with ABHD11 (at 1 µM) is 100%; with ABHD11 (inhibition, at 0.02 µM), 25%; in the experiment on ABHD11 (inhibition, at 0.2 µM) it was 100%; with APEH (at 1 µM), 0% (inactive); with APEH (inhibition, at 0.02 µM), 0%; in the experiment on APEH (inhibition, at 0.2 µM), 0%. Besides, the inhibition was 50% in experiment [1] (PAFAH2, at 1 µM); 0% in experiment [1] (PAFAH2, inhibition, at 0.02 µM); 50% in experiment [1] (PAFAH2, inhibition, at 0.2 µM).

Take `CCN(CC)C(=O)n1ccnn1`: the inhibition was 0% (inactive) with LYPLA1 (at 1 µM); 0% in the experiment with LYPLA1 (inhibition, at 0.02 µM); 0% in the experiment on LYPLA1 (inhibition, at 0.2 µM); 0% (inactive) in the experiment on ESD (at 1 µM); 0% in the experiment with ESD (inhibition, at 0.02 µM); 0% in the experiment with ESD (inhibition, at 0.2 µM). For the same compound, the inhibition in the experiment on ABHD11 (at 1 µM) was 0% (inactive); in the experiment on ABHD11 (inhibition, at 0.02 µM), 0%; in the experiment on ABHD11 (inhibition, at 0.2 µM), 0%; in the experiment with APEH (at 1 µM), 0% (inactive); in the experiment on APEH (inhibition, at 0.02 µM) it was 0%; in the experiment on APEH (inhibition, at 0.2 µM), 0%. Besides, the inhibition was 0% (inactive) in experiment [1] (PAFAH2, at 1 µM); 0% in experiment [1] (PAFAH2, inhibition, at 0.02 µM); 0% in experiment [1] (PAFAH2, inhibition, at 0.2 µM).

The inhibition is how much of the control response was suppressed.
